Measured values reported in ChEMBL document CHEMBL1122250, “Synthesis and bacterial metabolism of cis- and trans-2-alkyl analogues of sodium cyclamate” (1983).

Tests used:
Rattus norvegicus [1] = species on record: Rattus norvegicus; test: Evaluated for the amine formed (during conversion of N-cycloalkylsulfamates to cycloalkylamines) in 10 mL incubation in cyclamate-fed rats; assay type: functional
How it was run: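 Rats drank 1% sodium cyclamate for at least 6 weeks; only cyclamate converters were used. Fresh feces (~5 g) were suspended in prereduced anaerobic minimal medium (pH 7 ± 0.2), and the washed bacterial pellet was resuspended. 1.0 mL suspension plus 9 mL medium and 100 mg sulfamate ran 22–24 h at 44–45 °C with CO2 bubbling. Amine was converted to phenylurea with phenyl isocyanate and quantified by HPLC-UV 240 nm against an external standard. Reported as µg per 10 mL.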

Rattus norvegicus [2] = species on record: Rattus norvegicus; test: Evaluated for the amine formed (during conversion of N-cycloalkylsulfamates to cycloalkylamines) in 10 mL incubation in Control rats; assay type: functional
How it was run: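 Fresh feces (~5 g) from control rats were suspended in prereduced anaerobic minimal medium (pH 7 ± 0.2), spun at low then high speed, and the pellet resuspended. 1.0 mL suspension plus 9 mL medium and 100 mg sulfamate ran 22–24 h at 44–45 °C with CO2 bubbling. Amine was extracted at pH 10 into CH2Cl2, derivatized with phenyl isocyanate, and read by HPLC-UV 240 nm against an external standard. Reported as total µg per 10 mL.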

For `CC1CCCCC1NS(=O)(=O)[O-].[Na+]` (cis isomer), which Amine formed (Rattus norvegicus [1]) is on record?
Its Amine formed is 457 µg.

And the Amine formed (Rattus norvegicus [2])?
Its Amine formed is 402 µg.

For `CC1CCCCC1NS(=O)(=O)[O-].[Na+]` (stereo in doubt), which Amine formed (Rattus norvegicus [1]) is on record?
The Amine formed was 42 µg.

What about the Amine formed (Rattus norvegicus [2]) of the same compound?
Its Amine formed is 0 µg.

Which Amine formed (Rattus norvegicus [1]) does the source give for `CCC1CCCCC1NS(=O)(=O)[O-].[Na+]` (stereo in doubt) here?
Its Amine formed is 35 µg.

How did the Amine formed (Rattus norvegicus [1]) turn out when `CC(C)C1CCCCC1NS(=O)(=O)[O-].[Na+]` (stereo in doubt) was run?
Its Amine formed is 37.5 µg.

What about the Amine formed (Rattus norvegicus [2]) of the same compound?
The Amine formed was 27.9 µg.

`CCC1CCCCC1NS(=O)(=O)[O-].[Na+]` (trans isomer) was tested. Which Amine formed (Rattus norvegicus [1]) did it give?
The Amine formed was 57 µg.

What about the Amine formed (Rattus norvegicus [2]) of the same compound?
Its Amine formed is 0 µg.

Which results are given for `CC(C)C1CCCCC1NS(=O)(=O)[O-].[Na+]` (trans isomer)?
Amine formed (Rattus norvegicus [1]): 0 µg; Amine formed (Rattus norvegicus [2]): 0 µg

How did the Amine formed (Rattus norvegicus [1]) turn out when `O=S(=O)([O-])NC1CCCCC1.[Na+]` [SODIUM CYCLAMATE] was run?
The Amine formed was 39 µg.

And the Amine formed (Rattus norvegicus [2])?
Its Amine formed is 0 µg.
